Test results published in ChEMBL document CHEMBL1133838, “Novel 5-vinyl pyrimidine nucleosides with potent anti-hepatitis B virus activity” (Bioorg Med Chem Lett, 2001).
Converted amounts (≈) assume the structure as drawn.

Key:
[1] = tested on: Nucleic Acid; assay: Concentration required to reduce the viral DNA in infected cells to 50% of untreated infected controls.; type: functional, cell-based; conditions: Duck hepatitis B virus
Summary of the method: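 Confluent primary hepatocyte cultures from chronically DHBV-infected Pekin ducks treated with drug. Viral DNA in cells measured against untreated infected controls. EC50 in μg/mL. Three independent experiments, with the range of EC50 reported.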

[2] = tested on: Vero; assay: Compound was evaluated for cytotoxicity against stationary Vero cells using MTT assay; type: functional; conditions: Chlorocebus sabaeus
Summary of the method: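 Stationary Vero cells exposed to drug for 3 days. Viability read by MTT assay against untreated controls. CC50 taken as the concentration (μg/mL) giving 50% loss of viability. ">" means 50% was not reached at the highest concentration tested.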

[3] = tested on: Vero; assay: Concentration required to inhibit plaque formation by HSV-1 strain KOS (TK+) in monolayers of vero cells; type: functional, cell-based; conditions: Chlorocebus sabaeus
Summary of the method: (§1)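 Vero cells seeded one day ahead. Infected with HSV-1 KOS (TK+) or TK-deficient KOSSB at ~100 PFU/well for 1 h at 37 °C. Inoculum replaced by medium with serial drug dilutions in duplicate, then refined by 1:2 dilutions. Acyclovir control at 5 and 1 μg/mL (TK+) or 50, 25, 10, 1 μg/mL (TK−). After 48 h at 37 °C, fixed with methanol and Giemsa-stained. Plaques counted against no-drug wells for EC50.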

[4] = species on record: Homo sapiens; assay: Concentration required to reduce the proliferation of PHA stimulated human peripheral blood T lymphocytes; type: functional
Summary of the method: (§2)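 Fresh human peripheral blood T lymphocytes stimulated with PHA and grown with drug. Cellular DNA synthesis followed by [methyl-3H]thymidine incorporation. Value is the concentration (μg/mL) reducing proliferation to 50% of untreated PHA-stimulated controls. Tested up to 50 μg/mL.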

[5] = tested on: Vero; assay: Concentration required to inhibit plaque formation by HSV-1 strain KOSSB (TK-) in monolayers of vero cells; type: functional, cell-based; conditions: Chlorocebus sabaeus; summary of the method: as §1
[6] = tested on: Duck hepatitis B virus; assay: Percent inhibition of viral DNA in the presence of 10 ug/mL compound compared to untreated infected controls in duck hepatocytes
[7] = species on record: Homo sapiens; assay: Concentration required to reduce the proliferation of PHA stimulated human peripheral blood T lymphocytes to 50% of untreated PHA Stimulated control; type: functional; summary of the method: as §2

| SMILES | EC50 [1] [µg/mL] | CC50 [2] [µg/mL] | EC50 [3] [µg/mL] | IC50 [4] [µg/mL] | EC50 [5] [µg/mL] | Inhibition [6] [%] | IC50 [7] [µg/mL] |
| --- | --- | --- | --- | --- | --- | --- | --- |
| C=Cc1cn(CCC(CO)CO)c(=O)[nH]c1=O | 3 (≈ 12.5 µM) | > 100 | > 25 | > 50 | > 50 | 77.5 |  |
| Nc1ccn([C@@H]2CSC(CO)O2)c(=O)n1 (single isomer, unassigned) [LAMIVUDINE] | 0.01 (≈ 0.0436 µM) | > 100 |  |  |  | 96 | > 50 |
| Nc1nc2c(ncn2COCCO)c(=O)[nH]1 [ACYCLOVIR] |  | > 100 | 0.5 (≈ 2.22 µM) |  | 40 (≈ 178 µM) |  |  |

More lines, main results first:

| EC50 [1] [µg/mL] | SMILES | CC50 [2] [µg/mL] | EC50 [3] [µg/mL] | IC50 [4] [µg/mL] | EC50 [5] [µg/mL] | Inhibition [6] [%] | IC50 [7] [µg/mL] |
| --- | --- | --- | --- | --- | --- | --- | --- |
| > 10 | C=Cc1cn(COCCO)c(=O)[nH]c1=O | > 100 | > 25 | > 50 | > 50 | 40.6 |  |
| 1 (≈ 4.13 µM) | C=Cc1cn(COC(CO)CO)c(=O)[nH]c1=O | > 100 | > 25 | > 50 | > 50 | 81 |  |
| 1.5 (≈ 5.88 µM) | Nc1nc2c(ncn2COC(CO)CO)c(=O)[nH]1 [GANCICLOVIR] |  |  |  |  |  |  |
| 0.3 (≈ 1.18 µM) | Nc1nc(O)c2ncn(CCC(CO)CO)c2n1 [PENCICLOVIR] |  |  |  |  |  |  |
